Test results from the EternaBench riboswitch data.

System: MS2 coat protein
Test: apparent Kd, MS2 coat protein; higher = weaker binding; RNA-MaP array; FMN 200 µM where present
How it was run: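 SNAP-549-labelled MS2 coat protein, doubled from 0.7 or 1.5 nM to 3 µM, was titrated over designs transcribed by stalled E. coli RNA polymerase on Illumina sequencing-chip clusters. Titrations were run without and then with constant ligand in 100 mM Tris-HCl pH 7.5, 80 mM KCl, 4 mM MgCl2, BSA, DTT, yeast tRNA and Tween-20. The apparent Kd is the median of filtered per-cluster fits to green signal normalised to red-channel RNA signal and control-cluster median Fmax.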

[1] = designed as: OFF switch for flavin mononucleotide, no ligand
[2] = ligand present: flavin mononucleotide, designed as: OFF switch for flavin mononucleotide
[3] = designed as: ON switch for flavin mononucleotide, no ligand
[4] = ligand present: flavin mononucleotide, designed as: ON switch for flavin mononucleotide

Sequence	apparent Kd [1]	apparent Kd [2]	apparent Kd [3]	apparent Kd [4]
UUAUUAUAUGUAGGAUAUGCAUAUUAUUAUUGUGCAGAAGGACAUGAGGAUCACCCAUGUAUAUUAUUAGUAUAUAUUAUAUAU	18.5 nM	19.2 nM		
ACAGUAUAUGUAGGAUAUCGUUGGUUAGAUAGGCGAGAAGGGCAUAGUACAUGAGGAUCACCCAUGUGUUGGUCCUCGCAGAAA	454 nM	237 nM		
UGGUAACAUGAGGAUCACCCAUGUCAGGAUAUCAGUAAGAAGAGAUUAGAGUAGAAUAUGAGAAGGGACUAUAG	36.7 nM	30.4 nM		
AAUUGGAUCCAGAAGGCAUGGACGACCCGUCACAUUAACAUGAGGAUCACCCAUGUCAAAAUACAUGAGGAUAUGGAUCCUAAA			905 nM	37.9 nM
AAUCCACAUGAGGAUCACCCAUGUCAGGAUAUCGCGCGCGCGGUUUCGGUCGCGCGCGCGAGAAGGGACGGCUG	28.8 nM	51.7 nM		
AAAUUUAACGAAGGAUAUGGUUACAUGAGGAUCACCCAUGUGUGCCUUGUGAUCUUGUUUAAGUUCCAGAAGGUCGUAUACAUA	41.7 nM	183 nM		
UAGUAUAAGGGCAUUACACAUGAGGAUCACCCAUGUACGUUAGAGGAUAUGCAUUCCAGUCGAACGUAGAAGGUUAGAGAAGGG	211 nM	176 nM		
UAGGCGAACAUGAGGAUCACCCAUGUACGCGGUAUAUGAGCGAGAAGGGUAUGAUGUGUGGUCCUACAGGAUAUCGCUAAUAAA			26.2 nM	6.52 nM
CCGGAAACGGGUAGCCUGACAUGAGGAUCACCCAUGUGAACCGAGGAUAUGGAUCCUAAUUGGAUCCAGAAGGUGGCAGGCUAC			681 nM	245 nM
GUAGCAUACCAAGGAUAUUCAGGGCGUGGAUAGACAUGAGGAUCACCCAUGUGGCGAAAGCCUAGGGAGAAGGUGGAAUGCUAC			36.1 nM	20.1 nM
GGGAUGUCAGGAUAUCCAAAAGUCUGCCAAUACAGCAGACAGGAGAAGGGACAUGAGGAUCACCCAUGUAAAGA	39.5 nM	107 nM		
AAAAAGGGAGGAUAUACAUGAGGAUCACCCAUGUGAAAAAAAAAAAAAAAAAAAAAAAGUAGAAGGCCCAAAAA	67.1 nM	53.8 nM		
CAUAUACAGGGAGGAUAUAACAUGAGGAUCACCCAUGUGCAAUGCUCAAUGUUAGAAGGCCCAAUAGAAUCGCAAAAGGCAUCC	89.8 nM	272 nM		
GUUAAGUGAGGAUAUGGUGAGUAGUGCCUGAGCGCUGCUCACCAGAAGGCACAUGAGGAUCACCCAUGUAUAAC	23 nM	36 nM		
GUAUUGAUAACAGGAUAUAUGAGUCCUACAUGAGGAUCACCCAUGUAGGUGAUCAGCCGUGAUUAGUAGAAGGGUUAUCAAUAC			12.5 nM	5.98 nM
AAAAAGUGAGGAUAUGCUGCUCGUCACUUGCGUGAUGAGUAGCAGAAGGCACAUGAGGAUCACCCAUGUAAAAA	36.2 nM	42.8 nM		
UAUGUUGUUGUGAGGAUAUACUUAGUUUGACCGUAGUAGAAGGCACAUGAGGAUCACCCAUGUAGAUUUUUGGU	9.54 nM	15.8 nM		
UGUGGUGAAGUAGGAUAUCAACACACAUGAGGAUCACCCAUGUUAGAUGUGGAUGUUGUAUGUUAUGAGAAGGACUUCGGUGCG	23.6 nM	89 nM		
AGUCGGAGCAGAGGAUAUUACAUGAGGAUCACCCAUGUAUAAAGAUCAAGCUGGAAACAGCAAUGUAAGAAGGCUGCUCCGACA	57.4 nM	321 nM		
UUGAUAAGGAGAGGAUAUUGACAUGAGGAUCACCCAUGUACAUGGGAGUAUUUACUGAAUUCUUACGAGAAGGCUUACAUAUUU	165 nM	115 nM		
UGUAUGGACAGAGGAUAUACCGAUAGGAUCUACUAUCGAAGAAUCCUCACAUGAGGAUCACCCAUGUAGAAGGCUGUCCAUACU	41.3 nM	665 nM		
UUGCUACAUGAGGAUCACCCAUGUCAGGAUAUUGUCUAUACCGUGGAAGCUGUGUCGAUAAGAAGGGACUGUCU	24.1 nM	41.6 nM		
AAACAUGUCCGAGGAUAUCUGGAAACAUUUCCAAGAGAAGGCGGACAUGAGGAUCACCCAUGUCUCUCCUCAUCAAAUCCAAAU	9.18 nM	88.9 nM		
CGAGAUCUUGAGAAGGCAUAAUAUAUAAUACCACAUGUUUACAUGAGGAUCACCCAUGUUUCCUAUGAGGAUAUCAGGAUUUCG	20.9 nM	17.1 nM		

Sequence	apparent Kd [1]	apparent Kd [2]	apparent Kd [3]	apparent Kd [4]
UUCUUUCCUCAUGUACAUGAGGAACAUGAGGAUCACCCAUGUAGAAGGAUUUCCCUUAAAUUAAAAUAGGAUAUACAUAUAUUU	27.9 nM	24.7 nM		
GUGGUAUUCGUAGGAUAUCCGUCGCCACCGUGUGGAGAAGGACGAACAUGAGGAUCACCCAUGUAUCAUGGUGUGGACGCUGUC	92.1 nM	86.6 nM		
AUAAAGCGAGGAUAUACAUGAGGAUCACCCAUGUGGCAGCCAGGUAGGAGUGACGUCGGUAGAAGGCGCACCCU	31.9 nM	35.6 nM		
AUCAGCUCGUCAGGAUAUACGUCACUGCUUCGGCAGUGUGGUAAGGUCACAUGAGGAUCACCCAUGUAGAAGGGACGAGCUGAU	8.32 nM	120 nM		
GUUAUAAAGGUAGGAUAUUGUAUUAUAAUUAAAUAAGAAGGAUCUCACAUGAGGAUCACCCAUGUAAGAGGAUCACCCAUGUAG	20.1 nM	14.6 nM		
GAUCUCGUCUAGAAGGUGUAAUAUAUAGUAGUACAAGGAUAUAGACAUGAGGAUCACCCAUGUCGUGCCUGGGCUCAUCUUAAA	5.92 nM	7.64 nM		
AAAAGACAUGAGGAUCACCCAUGUCAAGACGUGGGAGGAUAUGCAUGGAAAACAUGCUGUGCAGAAGGCCCGUGUC			25.6 nM	17.9 nM
CAUCAUUCUGUAAGGAUAUUAAUCGAGUGACUUAUUAAGAAGGUACAUGAGGAUCACCCAUGUGGGAGGUGAGG	363 nM	947 nM		
AAGCUAACCACAGGAUAUCCACAUGAGGAUCACCCAUGUUGCUGAAGAGCAGGAGAAGGGUGGUGGGCAGAGUGCGCUGUCGUG			53.5 nM	8.75 nM
GGCUACAUCGGAGGAUAUCAUGUAAAUACAUGAGGAUCACCCAUGUCGAUGGAGACAUCGGAGAUUGAGAAGGCCGAUGUACCG			182 nM	8.49 nM
GCAUCCUGGUAGAAGGGACAUCGGCUGGUAAGCAUCAUCUCCUUCUCACAUGAGGAUCACCCAUGUCAGGAUAUACCAGGACGC	12.3 nM	42.1 nM		
ACGCGUUGGGAGAAGGUACAUUAAAUUAGUUACACAUGAGGAUCACCCAUGUAAGGAUAUCCCAUCGUGUAAUAUUAUACAGCA	9.76 nM	9.62 nM		
UUGGACGUCGUAGGAUAUGUAGGAUAUUCCUACAUGAGGAUCACCCAUGUUAACAUGGAAGAAGGACAGAAGGACGAUGUCCAU			326 nM	4.76 nM
GCCUUACCGGUCAGGAUAUACACUCGUCACUCCUUGUAGAAGGGACAUGAGGAUCACCCAUGUACAUUACAUUC	38.6 nM	38 nM		
UGUCUAUUUGAAGGAUAUCUAAGCAUAAACCAGAGAGAAGGUCAAUUAUACAUGAGGAUCACCCAUGUUGAGAUUAAUGGGUUU	20.5 nM	26.4 nM		
UCGAUCGGAGGAUAUACUAAUACAACUACUGAAGUGUCAAAACAUGAGGAUCACCCAUGUAGAAGGCCGAUAUA	21.8 nM	24.3 nM		
UUUUAACAUGAGGAUCACCCAUGUGAGGAUAUCGAAAUUUAUAUUUAUAUUAAUAUUUCGAGAAGGCACAUUUU	195 nM	191 nM		
AGUUAAUAUCGAGGAUAUCCUCAGAAACAUGAGGAUCACCCAUGUAGAAUGGGAGAAGGCGAUAUUAACAGCAUGUUACAUGCA			182 nM	27.9 nM
GUUAUGCAGCAGGAUAUCCAUCCGCGGUAUGGUGGAGAAGGGCUGACAUGAGGAUCACCCAUGUGCGUCCUAGG	39.9 nM	104 nM		
AACUGACAUGAGGAUCACCCAUGUCAGGAUAUGACUUGAUAGAAAAUAAAAUAUCAUGUCAGAAGGGACAUGGG	20.2 nM	18.5 nM		
AAAUUAAGAAGAGGAUAUUGACAUGAGGAUCACCCAUGUAUUUGGGAAUGUUUACUGAAUUCUUACAAGAAGGUUUACGAACUU	157 nM	99.7 nM		
UGGUACAUGGGAGGAUAUCCUCAAACAUGAGGAUCACCCAUGUAAAAUUAUAAGCCGAAAGGCAUGGAGAAGGCCCAUGUACCU			119 nM	17 nM
AGUUAAUAUCGAGGAUAUCCUCAUCUACAUGAGGAUCACCCAUGUAAACAUGGAGAAGGCGAUAUUAACAGCAUGUUACAUGCA			259 nM	14.9 nM
CAAAGGUGAGGAUAUGCAUAACUAUGACGAAAGUCAUAAACACAUGAGGAUCACCCAUGUAGAAGGCGCCACAA	63.6 nM	47.8 nM		
